Results pooled from the literature.
Lines come from different studies, so protocols differ.
Target: High affinity nerve growth factor receptor (NTRK1, Homo sapiens, UniProt P04629)

`CS(=O)(=O)N1CCCC(NC(=O)[C@H](CCC2CCCCC2)NC(=O)c2ccc(CNc3ncnc4c3nnn4-c3ccccc3)cc2)C1` (some centres unmarked) gave a remaining binding of 100% (cell-free assay, competition with immobilised ligand; 0.1 µM).
For `O=C1NC(=O)c2cc(Nc3ccc(F)cc3)c(Nc3ccc(F)cc3)cc21`, the remaining signal was 93.6% (cell-free assay; 0.5 µM).
`CN(c1nccc(-c2cnn3ncccc23)n1)C1CC1` gave a remaining signal of 100% (cell-free assay; 1 µM).
The remaining signal of `C[C@@H]1CCN(C(=O)CC#N)C[C@@H]1N(C)c1ncnc2[nH]ccc12` is reported as 94.1% (cell-free assay; 0.5 µM).
`Cc1ccc(NC(=O)c2ccc(C)c(C(F)(F)F)c2)cc1C#Cc1nn(C2CCC(O)CC2)c2ncnc(N)c12` (centres unmarked) has a remaining signal of 72% (cell-free assay; 10 µM).
`CCOCCn1cc(C(=O)Nc2ccc(-n3nc(-c4cccnc4)cc3C(F)(F)F)cn2)ccc1=O` has a remaining binding of 100% (cell-free assay, competition with immobilised ligand; 1 µM).
With `CC(C)(C)c1nc2c(s1)c1nc(N)ncc1c1ccc(NS(=O)(=O)c3c(F)cccc3F)c(F)c12` the remaining activity was 54% (enzyme activity, inhibitor, radiometric; 1 µM).
For `Oc1cccc(-c2nc(N3CCOCC3)c3oc4ncccc4c3n2)c1`, the remaining activity was 93% (enzyme activity, inhibitor; 10 µM).
`O=C(Nc1ccc2[nH]ncc2c1)c1cccc(NC(=S)Nc2cc(C(F)(F)F)cc(C(F)(F)F)c2)c1` has an inhibition of 51.3% (enzyme activity, inhibitor, FRET; 1 µM).
`Cc1c(NC(=O)c2cc(C(N)=O)nc3cc(F)ccc23)c(C(F)(F)F)nn1Cc1ccc(C#N)cc1` has a remaining binding of 83% (cell-free assay, competition with immobilised ligand; 1 µM).
With `O=C(Nc1cccc(C(=O)Nc2ccc3[nH]ncc3c2)c1)Nc1ccccc1Cl` the inhibition was 37.7% (enzyme activity, inhibitor, FRET; 1 µM).
The activity vs control of `Cc1cc(NC(=O)c2cccc3cc(-c4cccc5[nH]nc(N)c45)ccc23)ccc1F` is reported as 121% (enzyme activity, inhibitor; 0.1 µM).
`CC(=O)N1CCC(c2ccc(C(=O)NC(=N)N)cc2C(F)(F)F)CC1` gave a remaining binding of 100% (cell-free assay, competition with immobilised ligand; 1 µM).
For `CN(C)C1CCN(CC#Cc2nn(C3CCCC3)c3nc(NCc4ccccc4)ncc23)C1` (centres unmarked), the inhibition was 17% (enzyme activity, inhibitor, FRET; 1 µM).
With `Cc1[nH]c(/C=C2\C(=O)Nc3ccc(F)cc32)c(C)c1C(=O)N[C@H]1CCN(C(=O)N(C)C)C1` the remaining activity was 5% (enzyme activity, inhibitor; 1 µM).
For `O=C(Nc1ccc2[nH]ncc2c1)c1cccc(NC(=S)Nc2ccc(F)cc2F)c1`, the inhibition was 67.3% (enzyme activity, inhibitor, FRET; 1 µM).
`CNC(=O)Nc1ccc2c(c1)CC[C@@]21OC(=O)N(CC(=O)N(Cc2ccc(F)cc2)[C@@H](C)C(F)(F)F)C1=O` gave a remaining binding of 81% (cell-free assay, competition with immobilised ligand; 1 µM).
`O=C(Nc1cccc(C(=O)Nc2ccc3[nH]ncc3c2)c1)Nc1ccccc1F` has an inhibition of 42.7% (enzyme activity, inhibitor, FRET; 1 µM).
For `CCN(CC)CCNC(=O)c1c(C)[nH]c(/C=C2\C(=O)Nc3ccc(F)cc32)c1C`, the remaining activity was 2% (enzyme activity, inhibitor; 1 µM).
`O=C(Nc1cnn2ccc(N3CCC[C@@H]3c3cc(F)ccc3F)nc12)N1CC[C@H](O)C1` gave an inhibition of 100% (enzyme activity, inhibitor, FRET; 1 µM).
With `Cc1ccc(NC(=O)c2ccc(CN3CCN(C)CC3)cc2)cc1Nc1nc(-c2cccnc2)cs1` the remaining signal was 97.1% (cell-free assay; 0.5 µM).
The remaining binding of `COc1ccc2c(c1)O[C@H](c1ccc(OC)c(OC)c1)C[C@@H]2NC(=O)C1(c2ccc3c(c2)OC(F)(F)O3)CC1` is reported as 100% (cell-free assay, competition with immobilised ligand; 1 µM).
The remaining signal of `Cc1ccc(C(=O)Nc2ccc(CN3CCN(C)CC3)c(C(F)(F)F)c2)cc1C#Cc1cnc2cccnn12` is reported as 26% (cell-free assay; 23.5 nM).
With `CCCOc1ccc(OC)c(F)c1C(=O)c1ccc(C(=O)N[C@@H]2CNC[C@H]2NC(=O)c2ccc3[nH]ncc3c2)cc1` the remaining activity was 46% (enzyme activity, inhibitor; 10 µM).
For `CCS(=O)(=O)c1cc2cc(C[C@](O)(CC(C)(C)c3ccc(F)cc3C(N)=O)C(F)(F)F)[nH]c2cn1`, the remaining binding was 82% (cell-free assay, competition with immobilised ligand; 1 µM).
For `O=C(Nc1ccc2[nH]ncc2c1)c1cccc(NC(=O)c2cc(C(F)(F)F)ccc2F)c1`, the inhibition was 34% (enzyme activity, inhibitor, FRET; 1 µM).
For `O=C(Nc1cnn(-c2csc(C(=O)NC3COC3)c2)c1)Nc1ccccc1Cl`, the remaining activity was 100% (enzyme activity, inhibitor; 5 µM).
The remaining binding of `COc1cc(-c2cn(C3CCc4ccccc4N(CC(F)(F)F)C3=O)nn2)ccc1-n1ccc(C)n1` (centres unmarked) is reported as 63% (cell-free assay, competition with immobilised ligand; 1 µM).
`FC(F)(F)Oc1cccc(-c2cnc3ccc(-c4ccncc4)nn23)c1` gave an activity vs control of 16% (enzyme activity, inhibitor, radiometric; 1 µM).
